From ChEMBL document CHEMBL1268908, “Design, synthesis, radiolabeling, and in vivo evaluation of carbon-11 labeled N-[2-[4-(3-cyanopyridin-2-yl)piperazin-1-yl]ethyl]-3-methoxybenzamide, a potential positron emission tomography tracer for the dopamine D(4) receptors” (J Med Chem, 2010)

Tests used:
Striatum [1] = experiment: Biodistribution in rhesus monkey striatum at 150.3 MBq, iv after 2.75 mins; type: ADME, organism-based, Macaca mulatta; conditions: in vivo, 165 s
[2] = Biodistribution in rhesus monkey cingulate cortex at 150.3 MBq, iv after 25 mins; type: ADME, organism-based, Macaca mulatta; conditions: in vivo
In short: (§1)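 Male rhesus monkey under ketamine (10 mg/kg im) with head fixation. After a 20 min 68Ge-68Ga transmission scan, the [11C]-labelled tracer in saline (pH 7.4) was injected iv, at 2.9 TBq/μmol specific radioactivity at injection. A dynamic 3D PET scan followed over 90 min (6×0.5, 7×1, 20×2, 8×5 min frames). Regions were defined on T1-weighted 1.5 T MRI, and uptake is given as %ID/mL.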

Striatum [3] = experiment: Biodistribution in rhesus monkey striatum at 150.3 MBq, iv after 21 mins; type: ADME, organism-based, Macaca mulatta; conditions: in vivo, 0.35 h
[4] = Biodistribution in rhesus monkey cerebellum at 150.3 MBq, iv after 21 mins; type: ADME, organism-based, Macaca mulatta; conditions: in vivo, 0.35 h; in short: as §1
[5] = Biodistribution in rhesus monkey entorhinal cortex at 150.3 MBq, iv after 39 mins; type: ADME, organism-based, Macaca mulatta; conditions: in vivo, 0.65 h
In short: (§2)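 Single male rhesus monkey anesthetized with ketamine 10 mg/kg im, head fixed. Attenuation correction by 20 min 68Ge-68Ga transmission scan. [11C]-tracer in saline (pH 7.4) given iv, specific radioactivity 2.9 TBq/μmol at injection. Dynamic 3D PET emission scan over 90 min in frames of 0.5 to 5 min. MRI T1 images used to define VOIs. Uptake expressed as […].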

Striatum [6] = experiment: Biodistribution in rhesus monkey striatum at 150.3 MBq, iv after 3.5 mins; type: ADME, organism-based, Macaca mulatta; conditions: in vivo
[7] = Biodistribution in rhesus monkey cerebellum at 150.3 MBq, iv after 57.5 mins; type: ADME, organism-based, Macaca mulatta; conditions: in vivo; in short: as §1
Striatum [8] = experiment: Biodistribution in rhesus monkey striatum at 150.3 MBq, iv after 4.5 mins; type: ADME, organism-based, Macaca mulatta; conditions: in vivo, 0.075 h
[9] = Biodistribution in rhesus monkey cerebellum at 150.3 MBq, iv after 29 mins; type: ADME, organism-based, Macaca mulatta; conditions: in vivo; in short: as §1
[10] = Biodistribution in rhesus monkey cerebellum at 150.3 MBq, iv after 49 mins; type: ADME, organism-based, Macaca mulatta; conditions: in vivo; in short: as §1
[11] = Biodistribution in rhesus monkey retina at 150.3 MBq, iv after 7.5 mins; type: ADME, organism-based, Macaca mulatta; conditions: in vivo, 0.125 h
Hippocampus [12] = experiment: Biodistribution in rhesus monkey hippocampus at 150.3 MBq, iv after 13 mins; type: ADME, organism-based, Macaca mulatta; conditions: in vivo; in short: as §2
Striatum [13] = experiment: Biodistribution in rhesus monkey striatum at 150.3 MBq, iv after 7.5 mins; type: ADME, organism-based, Macaca mulatta; conditions: in vivo, 0.125 h
Striatum [14] = experiment: Biodistribution in rhesus monkey striatum at 150.3 MBq, iv after 47 mins; type: ADME, organism-based, Macaca mulatta; conditions: in vivo
Hippocampus [15] = experiment: Biodistribution in rhesus monkey hippocampus at 150.3 MBq, iv after 29 mins; type: ADME, organism-based, Macaca mulatta; conditions: in vivo
In short: (§3)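 Male rhesus monkey under ketamine 10 mg/kg im, head fixed; 20 min 68Ge-68Ga transmission scan, then 90 min dynamic 3D PET (6×0.5, 7×1, 20×2, 8×5 min frames) after iv [11C]-labelled tracer in saline, specific radioactivity about 2.9 TBq/μmol at injection. Regions defined on T1-weighted MRI; uptake expressed as % injected dose per mL.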

[16] = Biodistribution in rhesus monkey retina at 150.3 MBq, iv after 72.5 mins; type: ADME, organism-based, Macaca mulatta; conditions: in vivo
[17] = Biodistribution in rhesus monkey cingulate cortex at 150.3 MBq, iv after 13 mins; type: ADME, organism-based, Macaca mulatta; conditions: in vivo; in short: as §1
[18] = Biodistribution in rhesus monkey cerebellum at 150.3 MBq, iv after 27 mins; type: ADME, organism-based, Macaca mulatta; conditions: in vivo, 0.45 h; in short: as §1
[19] = Biodistribution in rhesus monkey cingulate cortex at 150.3 MBq, iv after 19 mins; type: ADME, organism-based, Macaca mulatta; conditions: in vivo; in short: as §1
Striatum [20] = experiment: Biodistribution in rhesus monkey striatum at 150.3 MBq, iv after 15 mins; type: ADME, organism-based, Macaca mulatta; conditions: in vivo, 0.25 h
Striatum [21] = experiment: Biodistribution in rhesus monkey striatum at 150.3 MBq, iv after 77.5 mins; type: ADME, organism-based, Macaca mulatta; conditions: in vivo
[22] = Biodistribution in rhesus monkey cerebellum at 150.3 MBq, iv after 77.5 mins; type: ADME, organism-based, Macaca mulatta; conditions: in vivo; in short: as §1
[23] = Biodistribution in rhesus monkey occipital lobe at 150.3 MBq, iv after 27 mins; type: ADME, organism-based, Macaca mulatta; conditions: in vivo, 0.45 h; in short: as §3
[24] = Biodistribution in rhesus monkey retina at 150.3 MBq, iv after 62.5 mins; type: ADME, organism-based, Macaca mulatta; conditions: in vivo
[25] = Biodistribution in rhesus monkey cerebellum at 150.3 MBq, iv after 17 mins; conditions: in vivo
[26] = Biodistribution in rhesus monkey retina at 150.3 MBq, iv after 11 mins; type: ADME, organism-based, Macaca mulatta; conditions: in vivo
[27] = Biodistribution in rhesus monkey cerebellum at 150.3 MBq, iv after 3.5 mins; type: ADME, organism-based, Macaca mulatta; conditions: in vivo; in short: as §1
[28] = Biodistribution in rhesus monkey occipital lobe at 150.3 MBq, iv after 6.5 mins; type: ADME, organism-based, Macaca mulatta; conditions: in vivo
[29] = Biodistribution in rhesus monkey cerebellum at 150.3 MBq, iv after 1.25 mins; type: ADME, organism-based, Macaca mulatta; conditions: in vivo, 75 s; in short: as §1
[30] = Biodistribution in rhesus monkey cerebellum at 150.3 MBq, iv after 25 mins; type: ADME, organism-based, Macaca mulatta; conditions: in vivo; in short: as §1
Striatum [31] = experiment: Biodistribution in rhesus monkey striatum at 150.3 MBq, iv after 41 mins; type: ADME, organism-based, Macaca mulatta; conditions: in vivo
[32] = Biodistribution in rhesus monkey cerebellum at 150.3 MBq, iv after 4.5 mins; type: ADME, organism-based, Macaca mulatta; conditions: in vivo, 0.075 h; in short: as §1
[33] = Biodistribution in rhesus monkey occipital lobe at 150.3 MBq, iv after 4.5 mins; type: ADME, organism-based, Macaca mulatta; conditions: in vivo, 0.075 h; in short: as §3
[34] = Biodistribution in rhesus monkey occipital lobe at 150.3 MBq, iv after 43 mins; type: ADME, organism-based, Macaca mulatta; conditions: in vivo
In short: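 A male rhesus monkey was anaesthetised with ketamine 10 mg/kg im and placed in a head fixation device. A 20 min 68Ge-68Ga transmission scan was run for attenuation correction. Radiotracer in saline (pH 7.4) was given iv, about 52 pmol (18 ng), at 2.9 TBq/μmol at injection. A dynamic 3D PET scan followed for 90 min. Regional VOIs were defined on a T1-weighted MRI, with uptake expressed as %ID/mL.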

Hippocampus [35] = experiment: Biodistribution in rhesus monkey hippocampus at 150.3 MBq, iv after 52.5 mins; type: ADME, organism-based, Macaca mulatta; conditions: in vivo, 0.875 h; in short: as §3
[36] = Biodistribution in rhesus monkey cingulate cortex at 150.3 MBq, iv after 31 mins; type: ADME, organism-based, Macaca mulatta; conditions: in vivo; in short: as §1
[37] = Biodistribution in rhesus monkey retina at 150.3 MBq, iv after 15 mins; type: ADME, organism-based, Macaca mulatta; conditions: in vivo, 0.25 h
Striatum [38] = experiment: Biodistribution in rhesus monkey striatum at 150.3 MBq, iv after 19 mins; type: ADME, organism-based, Macaca mulatta; conditions: in vivo
[39] = Biodistribution in rhesus monkey entorhinal cortex at 170.3 MBq, iv after 17 mins; type: ADME, organism-based, Macaca mulatta; conditions: in vivo, in the assay text read “150.3 MBq” for “170.3 MBq”; in short: as §2
[40] = Biodistribution in rhesus monkey cingulate cortex at 150.3 MBq, iv after 57.5 mins; type: ADME, organism-based, Macaca mulatta; conditions: in vivo; in short: as §2
[41] = Biodistribution in rhesus monkey occipital lobe at 150.3 MBq, iv after 11 mins; type: ADME, organism-based, Macaca mulatta; conditions: in vivo; in short: as §3
[42] = Biodistribution in rhesus monkey occipital lobe at 150.3 MBq, iv after 37 mins; type: ADME, organism-based, Macaca mulatta; conditions: in vivo; in short: as §3
Striatum [43] = experiment: Biodistribution in rhesus monkey striatum at 150.3 MBq, iv after 9.5 mins; type: ADME, organism-based, Macaca mulatta; conditions: in vivo
Striatum [44] = experiment: Biodistribution in rhesus monkey striatum at 150.3 MBq, iv after 29 mins; type: ADME, organism-based, Macaca mulatta; conditions: in vivo
[45] = Biodistribution in rhesus monkey retina at 150.3 MBq, iv after 29 mins; type: ADME, organism-based, Macaca mulatta; conditions: in vivo

- Drug uptake (Striatum [1]): 50.12 kBq/ml
- Drug uptake [2]: 16.82 kBq/ml
- Drug uptake (Striatum [3]): 18.62 kBq/ml
- Drug uptake [4]: 16.76 kBq/ml
- Drug uptake [5]: 13.49 kBq/ml
- Drug uptake (Striatum [6]): 46.0188 kBq/ml
- Drug uptake [7]: 9.179 kBq/ml
- Drug uptake (Striatum [8]): 42.26 kBq/ml
- Drug uptake [9]: 14.54 kBq/ml
- Drug uptake [10]: 10.45 kBq/ml
- Drug uptake [11]: 43.92 kBq/ml
- Drug uptake (Hippocampus [12]): 23.13 kBq/ml
- Drug uptake (Striatum [13]): 34.7 kBq/ml
- Drug uptake (Striatum [14]): 10.6 kBq/ml
- Drug uptake (Hippocampus [15]): 16.7 kBq/ml
- Drug uptake [16]: 51.43 kBq/ml
- Drug uptake [17]: 22.54 kBq/ml
- Drug uptake [18]: 15.14 kBq/ml
- Drug uptake [19]: 18.84 kBq/ml
- Drug uptake (Striatum [20]): 21.63 kBq/ml
- Drug uptake (Striatum [21]): 8.262 kBq/ml
- Drug uptake [22]: 8.009 kBq/ml
- Drug uptake [23]: 14.42 kBq/ml
- Drug uptake [24]: 54.08 kBq/ml
- Drug uptake [25]: 18.41 kBq/ml
- Drug uptake [26]: 49.56 kBq/ml
- Drug uptake [27]: 38.562 kBq/ml
- Drug uptake [28]: 30.03 kBq/ml
- Drug uptake [29]: 51.01 kBq/ml
- Drug uptake [30]: 15.53 kBq/ml
- Drug uptake (Striatum [31]): 11.2 kBq/ml
- Drug uptake [32]: 34.76 kBq/ml
- Drug uptake [33]: 33.71 kBq/ml
- Drug uptake [34]: 9.37 kBq/ml
- Drug uptake (Hippocampus [35]): 9.565 kBq/ml
- Drug uptake [36]: 14.33 kBq/ml
- Drug uptake [37]: 50.94 kBq/ml
- Drug uptake (Striatum [38]): 20.01 kBq/ml
- Drug uptake [39]: 20.28 kBq/ml
- Drug uptake [40]: 10.34 kBq/ml
- Drug uptake [41]: 21.64 kBq/ml
- Drug uptake [42]: 11.24 kBq/ml
- Drug uptake (Striatum [43]): 31.24 kBq/ml
- Drug uptake (Striatum [44]): 15.32 kBq/ml
- Drug uptake [45]: 56.95 kBq/ml
Structure (SMILES): [11CH3]Oc1cccc(C(=O)NCCN2CCN(c3ncccc3C#N)CC2)c1
